Assay [1] has as its target Homeodomain-interacting protein kinase 1 (Homo sapiens) (UniProt Q86Z02). Put plainly: Inhibition of human recombinant HIPK1 at 2 uM by Eurofins kinase assay relative to control.
The target in assay [2] is Homeodomain-interacting protein kinase 2 (Homo sapiens) (UniProt Q9H2X6). Briefly: Inhibition of human recombinant HIPK2 at 2 uM by Eurofins kinase assay relative to control.
Assay [3] deals with Mitogen-activated protein kinase 8 (Homo sapiens) (UniProt P45983). Put plainly: Inhibition of human recombinant MAPK8 at 2 uM by Eurofins kinase assay relative to control.
The nature of assay [4]: Upregulation of PARP cleavage in human U-937 cells by measuring signal 2 at 5 uM measured after 48 hrs by immunoblot analysis. It counts as functional. Put shortly:
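U937 lymphoma cells grown in RPMI with 2 mM L-glutamine, 1 % pen/strep and 10 % FCS; exposed to compound or DMSO solvent control for 48 h. Total cellular proteins harvested and immunoblotted with an antibody against phosphorylated CK2-substrate motifs and for PARP. Read-out is the densitometric ratio of cleaved to uncleaved PARP signal. Representative of two independent experiments.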

Homeodomain-interacting protein kinase 2 (Homo sapiens), sequence (Q9H2X6 whole entry, looked up): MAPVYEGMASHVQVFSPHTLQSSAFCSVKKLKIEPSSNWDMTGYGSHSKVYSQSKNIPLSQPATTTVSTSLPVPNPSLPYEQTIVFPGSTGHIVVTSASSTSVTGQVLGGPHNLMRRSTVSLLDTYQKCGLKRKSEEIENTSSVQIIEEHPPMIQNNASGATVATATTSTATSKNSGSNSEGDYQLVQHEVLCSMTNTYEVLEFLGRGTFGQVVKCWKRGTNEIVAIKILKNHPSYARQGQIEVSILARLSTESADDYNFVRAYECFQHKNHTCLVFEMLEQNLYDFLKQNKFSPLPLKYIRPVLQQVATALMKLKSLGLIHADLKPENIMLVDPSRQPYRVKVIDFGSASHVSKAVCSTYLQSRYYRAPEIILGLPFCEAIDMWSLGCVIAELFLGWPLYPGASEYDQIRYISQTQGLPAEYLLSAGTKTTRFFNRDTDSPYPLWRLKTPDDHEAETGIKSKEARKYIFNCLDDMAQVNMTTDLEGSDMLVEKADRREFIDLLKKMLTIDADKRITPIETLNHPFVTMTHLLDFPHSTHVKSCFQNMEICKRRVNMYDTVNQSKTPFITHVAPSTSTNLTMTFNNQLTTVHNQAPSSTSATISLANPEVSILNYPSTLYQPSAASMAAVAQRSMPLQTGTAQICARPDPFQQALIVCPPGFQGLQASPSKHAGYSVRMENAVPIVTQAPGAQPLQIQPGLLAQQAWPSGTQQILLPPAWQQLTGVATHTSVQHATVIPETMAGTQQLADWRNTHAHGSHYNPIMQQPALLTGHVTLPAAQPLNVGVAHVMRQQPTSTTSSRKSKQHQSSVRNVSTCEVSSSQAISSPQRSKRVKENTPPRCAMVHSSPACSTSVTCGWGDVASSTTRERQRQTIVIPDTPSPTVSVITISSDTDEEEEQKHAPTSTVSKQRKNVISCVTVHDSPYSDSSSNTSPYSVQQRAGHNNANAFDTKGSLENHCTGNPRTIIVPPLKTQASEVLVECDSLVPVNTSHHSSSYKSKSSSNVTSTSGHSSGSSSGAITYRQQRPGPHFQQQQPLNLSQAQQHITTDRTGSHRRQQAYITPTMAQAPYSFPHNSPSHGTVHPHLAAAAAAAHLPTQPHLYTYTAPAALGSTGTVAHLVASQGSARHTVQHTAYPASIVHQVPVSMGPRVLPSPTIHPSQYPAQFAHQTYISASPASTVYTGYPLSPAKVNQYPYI
Mitogen-activated protein kinase 8 (Homo sapiens), sequence (P45983 whole entry): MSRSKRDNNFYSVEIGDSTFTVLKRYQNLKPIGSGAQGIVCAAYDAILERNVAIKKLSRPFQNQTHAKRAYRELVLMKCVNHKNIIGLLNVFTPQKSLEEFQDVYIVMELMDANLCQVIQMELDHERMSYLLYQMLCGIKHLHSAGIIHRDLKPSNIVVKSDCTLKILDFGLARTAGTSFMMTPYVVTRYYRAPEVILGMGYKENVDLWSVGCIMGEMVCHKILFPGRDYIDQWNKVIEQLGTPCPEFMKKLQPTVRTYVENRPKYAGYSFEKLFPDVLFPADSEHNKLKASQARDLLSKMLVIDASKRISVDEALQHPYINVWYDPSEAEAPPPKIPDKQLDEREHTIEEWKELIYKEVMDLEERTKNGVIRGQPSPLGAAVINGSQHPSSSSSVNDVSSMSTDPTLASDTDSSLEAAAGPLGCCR
Homeodomain-interacting protein kinase 1 (Homo sapiens), sequence (Q86Z02 whole entry, looked up): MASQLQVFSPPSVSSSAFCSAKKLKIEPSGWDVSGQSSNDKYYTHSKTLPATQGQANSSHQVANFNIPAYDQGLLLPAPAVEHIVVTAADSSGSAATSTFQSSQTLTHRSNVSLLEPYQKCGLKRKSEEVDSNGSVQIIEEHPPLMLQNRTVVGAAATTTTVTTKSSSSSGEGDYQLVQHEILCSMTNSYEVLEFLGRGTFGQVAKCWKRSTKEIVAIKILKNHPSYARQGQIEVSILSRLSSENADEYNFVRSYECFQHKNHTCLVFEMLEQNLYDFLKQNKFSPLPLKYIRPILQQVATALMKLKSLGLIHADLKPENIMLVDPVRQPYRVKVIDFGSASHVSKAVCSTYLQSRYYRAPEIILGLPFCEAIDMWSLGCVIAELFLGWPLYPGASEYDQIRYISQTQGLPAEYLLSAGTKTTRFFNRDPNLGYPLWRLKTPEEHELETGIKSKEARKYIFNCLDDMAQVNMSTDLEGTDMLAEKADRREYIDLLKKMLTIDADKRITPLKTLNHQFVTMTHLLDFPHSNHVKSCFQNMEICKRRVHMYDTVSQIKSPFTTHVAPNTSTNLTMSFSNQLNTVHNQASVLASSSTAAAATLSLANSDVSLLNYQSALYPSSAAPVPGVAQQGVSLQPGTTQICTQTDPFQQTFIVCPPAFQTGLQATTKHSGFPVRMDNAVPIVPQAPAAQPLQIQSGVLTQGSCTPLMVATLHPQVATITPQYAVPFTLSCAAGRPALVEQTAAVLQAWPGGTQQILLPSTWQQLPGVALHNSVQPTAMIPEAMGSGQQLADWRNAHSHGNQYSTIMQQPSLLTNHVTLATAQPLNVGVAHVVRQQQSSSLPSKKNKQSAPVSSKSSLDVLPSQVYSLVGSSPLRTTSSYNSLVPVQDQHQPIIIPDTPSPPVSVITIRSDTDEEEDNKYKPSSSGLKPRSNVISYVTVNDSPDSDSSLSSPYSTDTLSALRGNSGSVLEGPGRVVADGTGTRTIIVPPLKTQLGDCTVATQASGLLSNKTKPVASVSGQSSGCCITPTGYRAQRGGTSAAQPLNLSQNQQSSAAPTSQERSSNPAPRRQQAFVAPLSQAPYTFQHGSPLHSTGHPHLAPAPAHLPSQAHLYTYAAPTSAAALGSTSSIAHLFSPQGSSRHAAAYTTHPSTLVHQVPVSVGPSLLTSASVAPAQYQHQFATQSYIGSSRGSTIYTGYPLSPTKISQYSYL

Take `Clc1ccc(N2CCN(c3ncnc4sc5c(c34)CCNC5)CC2)cc1.O=C(O)C(F)(F)F`: the inhibition (in general, the change of the read-out against control, counted positive when it falls) in assay [1] amounted to 5%; in assay [2] it was 15%; in assay [3], 18%. This molecule had an Activity in assay [4] of 17%.

The values above are taken from ChEMBL document CHEMBL6096655, “Discovery of a novel, selective CK2 inhibitor class with an unusual basic scaffold” (Eur J Med Chem, 2025).
